The list is not random: actives were taken first. Their share in the collection is about 3.3%.
Jurkat tox 60K: cytotoxicity toward Jurkat cells; Jurkat E6.1 viability, ATP luminescence, 48 h; inhibition, % at 4 µM; hit rate 1.2% among 56,000;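 active = inhibition above the mean inhibition of all tested compounds plus 3 SD, cut at about 28% in these data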
5HT1a ag: activates the human 5-HT1a serotonin receptor | hit rate 0.56% among 65,000 | P08908 | AID 567 | activation, % at 10 µM | CHO 5-HT1a Ga15 NFAT-bla reporter, FRET ratio; 0% basal, 100% maximal reference agonist;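 active = activation above the screen-wide mean activation plus 3 SD, cut at about 19% in these data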;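 also: 0% = DMSO wells and 100% = 5-CT at EC100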
5HT1E antag: 5-HT1E (human) receptor antagonism; P28566; AID 571; hit rate 0.99% among 65,000; CHO 5-HT1E Ga15 NFAT-bla reporter, FRET, antagonist; inhibition, % at 6 µM;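 active = inhibition above a set limit, the mean inhibition across every tested compound plus 3 SD, cut at about 29% in these data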;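 also: signal is the 460 over 535 nm emission ratio of beta-lactamase substrate; 0% = agonist plus DMSO wells and 100% = wells without agonist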
Target sequence (P28566 whole entry, looked up): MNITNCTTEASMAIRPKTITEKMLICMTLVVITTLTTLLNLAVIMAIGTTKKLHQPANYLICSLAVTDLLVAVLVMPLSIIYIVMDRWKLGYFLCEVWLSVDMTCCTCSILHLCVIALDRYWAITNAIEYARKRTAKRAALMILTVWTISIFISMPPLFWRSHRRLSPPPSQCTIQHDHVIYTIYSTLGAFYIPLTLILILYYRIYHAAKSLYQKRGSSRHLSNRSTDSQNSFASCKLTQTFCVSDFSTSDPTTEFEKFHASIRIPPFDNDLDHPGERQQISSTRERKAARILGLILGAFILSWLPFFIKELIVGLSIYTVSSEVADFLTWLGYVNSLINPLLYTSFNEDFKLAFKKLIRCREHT
5-HT1A blocker: antagonists of human 5-HT1a serotonin receptor; P08908; CHO 5-HT1a Ga15 NFAT-bla reporter, antagonist mode; inhibition, % at 10 µM; hit rate 0.68% among 62,000; AID 612;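 active = inhibition above the mean of all tested compounds plus 3 SD, cut at about 43% in these data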;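 also: receptor stimulated by 5-CT agonist at 100 nM near EC80; beta-lactamase reporter measured by ratiometric fluorescence of a cleavable substrate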
HTR1E agonist: agonists of human 5-HT1E serotonin receptor. P28566. CHO 5-HT1E Ga15 NFAT-bla reporter, FRET; 0% DMSO wells, 100% control agonist wells. activation, % at 6 µM. hit rate 0.69% among 65,000. AID 574;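 active = activation above a set limit, the screen-wide mean activation plus 3 SD, cut at about 8.5% in these data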;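 also: 100% = positive control agonist at 1 µM giving full maximal response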
HEK293 NFkB inh: inhibitors of the PMA/ionomycin-induced NF-kB reporter in HEK293 cells. HEK-293 NF-kB luciferase reporter, luminescence. inhibition, % at 3 µM. hit rate 0.21% among 62,000;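 active = inhibition above the mean of all tested compounds plus 3 SD, cut at about 40% in these data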;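 also: 0% = stimulated DMSO wells and 100% = 10 µM reference inhibitor 5653914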
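System: NF-kB luciferase reporter HEK-293 cells | Replication: Single test | Control set: DMSO vs reference inhibitor | Evaluation: % inhibition | Schedule: 1 h pretreatment, 16 h stimulation, 37 °C | Probe or stimulus: PMA with ionomycin | Compound dosing: One dose, 3 µM | Detection: Luciferase luminescence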
Starred values were filed as active, the others as inactive; x = no result given.

SMILES	Jurkat tox 60K	5HT1a ag	5HT1E antag	5-HT1A blocker	HTR1E agonist	HEK293 NFkB inh
CN1CCCc2cc3c(C(F)(F)F)cc(=O)oc3nc21	3.5	5.2	41.2*	18.8	1.8	12.9
Cc1cccc(N2CCN(c3cccc(C)c3)C2c2cccnc2)c1	93.6*	-1.5	-0.6	1.5	-0.1	7.2
COc1cc2c(cc1NC(=O)CSc1nnc(Cc3cccs3)n1C)oc1ccccc12	8.3	4.5	-3.4	4.0	-0.2	11.9
CCN1C(=O)c2cccc3c(NC(=O)c4ccc(S(=O)(=O)N(C)C)cc4)ccc1c23	-2.5	88.0*	1.9	-6.3	-0.1	21.5
COc1ccc(N2CCN(CCNC(=O)C3CCN(S(=O)(=O)c4cccs4)CC3)CC2)cc1	3.5	-0.3	-3.5	-3.8	-0.7	-5.4
CC(C)n1c(N2CCN(CC(=O)NCc3cccs3)CC2)nc2ccccc21	6.3	-3.2	-5.4	-0.6	-1.2	5.2
O=C(CCCc1cccs1)N1CCN(S(=O)(=O)c2ccccc2Br)CC1	3.1	-1.0	10.7	2.6	0.1	5.1
COc1ccccc1S(=O)Cc1ccc(C(=O)NCCc2ccc(Cl)cc2)o1 (configuration not stated)	-5.2	0.1	1.2	10.1	0.6	18.9
CCCCN(CC)S(=O)(=O)c1ccc(C(=O)Nc2nnc(CSC)o2)cc1	88.3*	-1.1	-5.6	8.3	0.0	9.9
CCCOc1ccc(C(=O)c2nc3c(n2O)CCCC3)cc1	0.5	-2.2	3.0	-5.5	-0.4	16.7
Cc1cc(NC(=O)COc2cccc(Oc3ccccc3)c2)no1	49.7*	-7.2	-9.5	5.0	-0.2	-3.6
CCn1c2ccccc2c2nc3cc(OC)c(OC)cc3nc21	6.0	4.7	45.2*	6.6	1.9	25.2
COC(=O)c1[nH]c2cc(OC)ccc2c1NC(=O)c1ccc2c(c1)OCO2	x	114.8*	-10.0	-4.2	0.8	4.2
COc1ccccc1NC(=O)N1CCN(c2cccc(C(F)(F)F)c2)CC1	-3.1	3.2	-4.4	-10.0	13.3*	10.0
O=C(c1ccc(=O)oc1)N1CCCc2ccccc21	-7.1	0.0	6.4	-12.5	-0.8	16.4
O=C(Cn1nc(-c2ccc3c(c2)OCCO3)ccc1=O)Nc1ccc(N2CCOCC2)cc1	x	3.6	-4.9	-7.0	0.2	15.5
CC(C)CNC(=O)CN(C1CCCCC1)S(=O)(=O)c1ccccc1	x	-0.3	-1.7	14.1	4.7	18.1
O=C(c1cc2ccccc2o1)N1CCN=C1SCc1cccnc1	-0.3	2.4	-3.7	0.6	0.2	19.3
CCn1c(=O)cc(SCC(=O)NCCN2CCN(Cc3ccccc3)CC2)c2ccccc21	9.5	-4.6	4.5	13.6	-0.1	4.9
Cn1c(=O)cc(SCC(=O)NCCCN2CCN(c3ccccc3F)CC2)c2ccccc21	3.5	13.7	-3.1	60.3*	1.1	6.3
Cn1nnc(-c2ccc(OCc3ccccc3F)cc2)n1	10.0	-2.3	4.3	-11.9	12.6*	-40.2
O=C(c1ccc(Cl)cc1)N1CCCCC(Sc2nnc(-c3ccc4c(c3)OCO4)o2)C1=O (configuration not stated)	2.2	1.0	1.9	-12.3	-0.9	75.7*
C=CCn1c(=N)c(C(=O)NCCCOC)cc2c(=O)n3cc(C)ccc3nc21	-7.0	14.6	-5.0	-34.0	4.3	-6.1
CCSc1nc2cc(OC)c(OC)cc2c(=O)n1CC	5.0	-4.2	18.4	2.4	-0.1	12.7
COC(=O)c1ccccc1NC(=O)CN(C)S(=O)(=O)c1cc(C)ccc1OC	2.5	0.0	-1.9	8.7	0.4	7.7
SMILES	Jurkat tox 60K	5HT1a ag	5HT1E antag	5-HT1A blocker	HTR1E agonist	HEK293 NFkB inh
CCOC(=O)c1c(C)[nH]c(C(=O)OC/C(O)=C(\C#N)c2nc3ccccc3[nH]2)c1C	-3.3	0.0	49.2*	6.4	2.6	-3.1
N#Cc1nc(COc2ccc(Cl)cc2Cl)oc1N1CCOCC1	-4.5	0.4	1.8	4.2	0.3	10.2
CCOc1ccc(Nc2nc(Cc3nnc(SCC(=O)NCc4ccco4)n3CC)cs2)cc1	3.3	18.4	-0.9	-19.5	1.0	7.4
Cc1onc(-c2ccccc2)c1C(=O)Nc1sc2c(c1C#N)CCC2	49.4*	-1.1	-2.5	5.5	-1.2	8.0
Cc1ccc(-c2nnc3n2N=C(c2ccccc2)CS3)cc1	9.6	-0.5	45.3*	4.6	1.0	-5.2
O=c1oc2cc(O)ccc2c2c1CCCC2	1.0	0.9	-0.4	-14.8	0.7	16.1
